Reference: ChEMBL document CHEMBL1143149, “Synthesis, metal ion binding, and biological evaluation of new anticancer 2-(2'-hydroxyphenyl)benzoxazole analogs of UK-1” (Bioorg Med Chem, 2008)
Active and inactive are the calls of the source. The calls are words filed in the database; no cut-off is given here.

Legend:
[1] = system: MCF7; assay: Cytotoxicity against human MCF7 cells by Alamar blue assay; type: functional, cell-based
Summary of the method: (§1)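 MCF-7 cells in improved MEM (Richter's) with L-glutamine, 10% FBS and 1% penicillin/streptomycin. 1-3×10^3 cells/well preincubated 24 h at 37 °C, 5% CO2. DMSO solutions added in duplicate at 0.001–50 μM final, then 72 h exposure. AlamarBlue added for 6 h; fluorescence read ex 530/em 590 nm. IC50 by sigmoidal fit of % growth against time-zero and vehicle.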

[2] = Enhancement of DNA binding affinity in presence of Cu2+/Ni2+
[3] = system: A549; assay: Cytotoxicity against human A549 cells by Alamar blue assay; type: functional, cell-based
Summary of the method: (§2)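 A549 cells in Ham's F-12 (Kaighn's) with 10% FBS and 1% penicillin/streptomycin. Seeded at 1-3×10^3 cells/well for 24 h at 37 °C, 5% CO2. Compound in DMSO added in duplicate at 0.001–50 μM final, then 72 h. Fresh medium plus AlamarBlue for 6 h; fluorescence ex 530/em 590 nm. % growth relative to time-zero and vehicle; IC50 from Hill-equation non-linear fit.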

[4] = system: A549; assay: Cytotoxicity against human A549 cells after 24 hrs; type: functional, cell-based; conditions: A549, 24 h
[5] = system: MCF7; assay: Cytotoxicity against human MCF7 cells after 24 hrs; type: functional, cell-based; conditions: MCF7, 24 h
[6] = system: MCF7; assay: Cytotoxicity against human MCF7 cells after 72 hrs; type: functional, cell-based; conditions: MCF7, 72 h; summary of the method: as §1
[7] = system: A549; assay: Cytotoxicity against human A549 cells after 72 hrs; type: functional, cell-based; conditions: A549, 72 h; summary of the method: as §2
[8] = system: A549; assay: Cytotoxicity against human A549 cells after 72 hrs in presence of CuCl2; type: functional, cell-based; conditions: A549, 72 h
Summary of the method: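 A549 cells in Ham's F-12 (Kaighn's) with 10% FBS and penicillin/streptomycin. Compound plus 10 μM CuCl2 for 72 h at 37 °C, 5% CO2, in duplicate. Viability by AlamarBlue fluorescence (ex 530/em 590 nm) after 6 h. IC50 from non-linear fit of % growth versus time-zero and vehicle controls.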

[9] = system: MCF7; assay: Cytotoxicity against human MCF7 cells after 24 hrs in presence of CuCl2; type: functional, cell-based; conditions: MCF7, 24 h
[10] = system: MCF7; assay: Cytotoxicity against human MCF7 cells after 72 hrs in presence of CuCl2; type: functional, cell-based; conditions: MCF7, 72 h
Summary of the method: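 MCF-7 cells in Richter's improved MEM with 10% FBS. Compound given with 10 μM CuCl2 for 72 h at 37 °C, 5% CO2, in duplicate. AlamarBlue for 6 h, fluorescence ex 530/em 590 nm. IC50 by non-linear Hill fit of % growth referenced to time-zero and vehicle wells.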

[11] = system: A549; assay: Cytotoxicity against human A549 cells after 24 hrs in presence of CuCl2; type: functional, cell-based; conditions: A549, 24 h

SMILES	IC50 [1] [µM]	Activity [2]	IC50 [3] [µM]	further results
CNC(=O)c1cccc2oc(-c3ccccc3O)nc12	10	Active	11	
COC(=O)c1cccc2oc(-c3ccccc3O)nc12	4	Active	12	
COC(=O)c1cccc2nc(-c3ccccc3O)oc12	7		35	
CO[C@@]12[C@H](COC(N)=O)C3=C(C(=O)C(C)=C(N)C3=O)N1C[C@@H]1N[C@@H]12 [MITOMYCIN]				IC50 [4]: 4.5 µM; IC50 [5]: 5 µM; IC50 [6]: 1.2 µM; IC50 [7]: 0.24 µM
COC(=O)c1cccc2oc(-c3cccc4oc(-c5ccccc5O)nc34)nc12				IC50 [8]: 0.2 µM; IC50 [9]: 4.6 µM; IC50 [10]: 1.2 µM; IC50 [4]: 17 µM; IC50 [11]: 4.5 µM; IC50 [5]: 31 µM; IC50 [6]: 1.7 µM; IC50 [7]: 1 µM
CCCCNC(=O)c1cccc2oc(-c3ccccc3O)nc12	30	Active	14	
CCOC(=O)c1cccc2oc(-c3ccccc3O)nc12	15	Active	40	
O=C(OCCOCCOCCOCCO)c1cccc2oc(-c3ccccc3O)nc12	13	Active	11	
O=C(NCCOCCO)c1cccc2oc(-c3ccccc3O)nc12	> 50	inactive	41	
COc1ccccc1-c1nc2c(C(=O)O)cccc2o1	> 50		> 50	
O=C(NCCCCCCO)c1cccc2oc(-c3ccccc3O)nc12	31	inactive	39	
